Screening data: PubChem, Johns Hopkins Ion Channel Center
MrgX1 ag: agonists of human MrgX1 receptor; Q96LB2; MrgX1-HEK293 cells, Fluo-4 calcium fluorescence, agonist mode; stronger effect = higher value; hit rate 0.44% among 310,000; AID 588627; B-score at 10 µM;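 active = calcium response B-score plate-corrected fluorescence ratio at least 3 library SD, with starting fluorescence B-score inside 5 SD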
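times = overnight plating, then 30 min 37 °C plus 30 min room-temperature dye loading | assay system = stable human MrgX1 HEK293 cell line | input = fifteen thousand cells per well | signal = kinetic calcium dye fluorescence, Fluo-4 NW | dosing = compound delivered in addition one of three | read-out = B-scored fluorescence response ratio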
Kir21 inh: inhibitors of mouse Kir2.1 inward-rectifier potassium channel | HEK293-Kir2.1, FluxOR thallium flux fluorescence; stronger effect = lower value | B-score at 10 µM | hit rate 0.85% among 310,000 | P35561;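 active = fluorescence ratio B-score at or below minus 3 SD of library scores, with starting-brightness B-score within 2 SD, cut at about -4.2 in these data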;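 note: channel flux triggered by added potassium and thallium sulfate stimulus; B-score of peak minus minimum fluorescence over baseline after thallium stimulus; more negative B-score means stronger Kir2.1 block with less thallium influx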
Target sequence (P35561 whole entry, looked up): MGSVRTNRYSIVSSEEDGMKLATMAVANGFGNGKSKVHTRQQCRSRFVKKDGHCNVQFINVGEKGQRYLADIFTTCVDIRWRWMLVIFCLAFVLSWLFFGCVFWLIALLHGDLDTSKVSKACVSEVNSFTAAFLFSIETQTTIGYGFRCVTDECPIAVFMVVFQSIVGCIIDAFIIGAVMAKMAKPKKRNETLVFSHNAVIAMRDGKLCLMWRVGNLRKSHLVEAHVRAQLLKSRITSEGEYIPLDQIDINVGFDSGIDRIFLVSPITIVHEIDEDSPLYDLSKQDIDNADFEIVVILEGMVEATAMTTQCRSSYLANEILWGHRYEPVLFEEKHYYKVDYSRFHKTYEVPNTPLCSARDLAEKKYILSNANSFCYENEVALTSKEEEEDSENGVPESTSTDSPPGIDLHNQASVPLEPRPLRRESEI
MrgX1 allo act: human MrgX1 positive allosteric modulation, primary screen | Q96LB2 | MrgX1-HEK293, Fluo-4 calcium flux, FDSS; stronger effect = higher value | B-score at 10 µM | hit rate 0.63% among 310,000;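 active = plate-corrected calcium response at least 3 library SD above typical, normal starting fluorescence, not activating the receptor alone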;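 note: compound read alongside a low EC10 to EC30 dose of BAM8-22 agonist; peak minus trough fluorescence over baseline measured at the second addition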
RGS4 inh: inhibitors of human RGS4; HEK293 M3R/RGS4 inducible, Fluo-4 calcium flux; stronger effect = higher value; triggered by carbachol at its EC20; B-score at 10 µM; hit rate 0.45% among 310,000;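 active = B-score, a plate-corrected calcium signal, over three deviations above library mean, with baseline fluorescence within five deviations of library mean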;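 note: RGS4 expression induced by doxycycline in cells with stable M3 receptor; B-score is computed from the integrated fluorescence ratio over baseline after carbachol; higher B-score means a larger calcium signal and so more RGS4 inhibition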
Target sequence (P49798 whole entry, looked up): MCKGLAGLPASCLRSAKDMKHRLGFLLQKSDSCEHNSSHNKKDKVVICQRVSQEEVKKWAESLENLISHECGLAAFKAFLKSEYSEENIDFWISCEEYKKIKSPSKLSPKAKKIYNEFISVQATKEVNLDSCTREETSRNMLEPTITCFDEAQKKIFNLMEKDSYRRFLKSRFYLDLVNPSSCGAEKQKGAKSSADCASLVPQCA
RGS4 act: RGS4 potentiation or activation; AID 463111; HEK293 M3R/inducible RGS4, carbachol calcium flux Fluo4; stronger effect = lower value; B-score at 10 µM; hit rate 0.92% among 310,000;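 active = B-score of the integrated calcium signal more than 4 SD below the library mean, with starting fluorescence not abnormally high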;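 note: negative B-score means reduced calcium response which marks RGS4 activation or potentiation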
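Assay system: Inducible-RGS4 HEK293 cells carrying M3 receptor | Schedule: Compound preincubation 20 min at room temperature before agonist | Signal: Kinetic calcium fluorescence imaging with Fluo4-AM dye, 2 µM | Read-out basis: B score from integrated fluorescence ratio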
MrgX1 antag: antagonists of human MrgX1 receptor. MRGX1-HEK293 calcium flux, Fluo-4, BAM8-22 antagonism; stronger effect = lower value. hit rate 1.3% among 310,000. Q96LB2. B-score at 10 µM;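 active = calcium-response B-score plate-corrected more than 3 library SD below zero, starting fluorescence within 5 deviations, no agonist response on first addition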;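 note: peak minus trough fluorescence over baseline after final BAM8-22 challenge near maximal dose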
Active calls of the source: *; i = inactive; x = not tested or not shown. Hits are enriched below; roughly 4.1% of the tested compounds scored in any of these assays.

SMILES | MrgX1 ag | Kir21 inh | MrgX1 allo act | RGS4 inh | RGS4 act | MrgX1 antag
COc1ccc(S(=O)(=O)Cc2ccc(C(=O)N3CCC4(CC3)OCCO4)o2)cc1 | i | -0.7 | i | i | i | i
CC(=O)c1cn(CCCOc2ccccc2)c2ccccc12 | i | -4.6* | i | i | i | i
CCC(C)n1c(O)c(C=NCC2CCCO2)c(=O)[nH]c1=S (stereo not given) | i | 0 | i | i | -10* | i
O=C1Nc2ccccc2/C1=C/c1cnc[nH]1 | i | -2 | i | i | i | -6.7*
CCN1CCN(C(=O)Cc2ccc(C)cc2)CC1 | i | -0.52 | i | i | i | i
Cc1nc2ccccc2c(=O)n1-c1ccc(Br)cn1 | i | -0.06 | i | i | i | i
CN1C(=O)C(=Cc2ccc(N3CCOCC3)o2)C(=O)N(C)C1=O | i | -1.8 | i | i | i | i
COc1ccc(CNCCc2c(C)[nH]c3ccc(OC(F)(F)F)cc23)c(OC)c1 | i | -6.9* | i | i | i | -4.7*
C[N+]1(C)[C@@H]2CC[C@H]1CC(OC(=O)C(CO)c1ccccc1)C2 (stereo not given in full) | i | -0.01 | i | i | i | i
c1cc2c(cc1CCNC1C3CC4CC(C3)CC1C4)OCO2 (stereo not given) | i | -4.5* | i | i | i | i
C=C1C/C(=C/C)C(=O)O[C@@H]2CCN3CC=C(COC(=O)[C@]1(C)O)[C@H]23 | i | 0.07 | i | i | i | i
c1ccc(-c2[nH]c(-c3ccccc3)[n+](CC3CO3)c2-c2ccccc2)cc1 (stereo not given) | i | -6.8* | i | i | i | i
Cc1ccc(-c2cc(-c3ccc(C)cc3)[n+](-c3ccc(C(=O)[O-])cc3)c(-c3ccc(C)cc3)c2)cc1 | i | -8.2* | i | i | i | i
Cc1cc(OCC(=O)NCc2ccncc2)c2c3c(c(=O)oc2c1)CCC3 | i | 1.3 | i | i | i | i
Cc1ccc(Cn2cc(C=O)c(-c3ccc(F)cc3)n2)cc1 | i | -1.8 | 7.6* | i | i | i
CCN1CCC2(CCNC2)C1 (stereo not given) | i | 0.72 | i | i | i | i
CCCC[N+]12CCC(CC1)C(C(=O)c1cccs1)C2 (stereo not given) | i | -4.9* | i | i | i | i
C=CCN1C(=O)/C(=C/c2cc(C)n(-c3ccccn3)c2C)C(=O)NC1=S | i | -0.08 | i | i | i | -5.2*
Cn1cc(C=C2C(=O)NC(=O)NC2=O)c2ccccc21 | i | -0.93 | i | i | i | i
CNC(C(=O)c1ccccc1)C(OC(C)=O)c1cccc([N+](=O)[O-])c1 (stereo not given) | i | 2.7 | i | i | i | i
CCOC(=O)c1ccc(-[n+]2c(-c3ccccc3)cc(-c3ccccc3)cc2-c2ccccc2)cc1 | 28* | -11* | i | i | i | i
CCOC(=O)C1(CCCc2ccccc2)CCN(C2CCCC2)CC1 | i | -0.89 | i | i | -7* | i
C=C[C@@H]1C[C@@]1(C)[C@@H](NP(=O)(c1ccccc1)c1ccccc1)c1ccccc1 | i | 1.1 | i | i | i | i
C/C=C(\C)C(=O)OC1C(C)=C2C(C1OC(=O)CCCCC)C(C)(OC(C)=O)CC(OC(=O)CCC)C1(O)C2OC(=O)C1(C)O (stereo not given) | 49* | 0.08 | i | i | -8.9* | i
CCOC(=O)N(CC)c1ccc(C(O)(C(=O)OC)C(F)(F)F)cc1 (stereo not given) | i | 0.73 | i | i | i | i
SMILES | MrgX1 ag | Kir21 inh | MrgX1 allo act | RGS4 inh | RGS4 act | MrgX1 antag
CCCCn1c(O)c(C(CC)=NCCc2ccccc2)c(=O)[nH]c1=O | i | 0.51 | i | i | i | i
Cc1cccc(CN2CCN(Cc3ccc(Cl)cc3)CC2)c1 | i | -12* | i | i | i | i
CC(NCc1cccc(Cl)c1Cl)C(O)c1ccccc1 (stereo not given) | i | -16* | i | i | i | i
CCn1c(O)c(/C=N/NC(=O)c2ccccc2)c(=O)n(CC)c1=S | 49* | -1.4 | i | i | i | i
C[N+](C)(C)Cc1ccccc1 | i | 0.18 | i | i | -8.6* | i
C=CCn1c(O)c(C(C)=NCCC2=CCCCC2)c(=O)[nH]c1=O | i | 0.07 | i | i | i | i
O=C(c1ccc(Cl)cc1)C1CCCN(Cc2cccc3cnccc23)C1 (stereo not given) | i | -1.4 | i | i | -7.3* | i
CC(C)c1ccc(-n2c(O)c(/C=N/NC(=O)c3ccccc3O)c(=O)[nH]c2=S)cc1 | i | -0.03 | i | i | i | i
Cc1cc(/C=C2/C(=O)NC(=O)N(Cc3ccco3)C2=O)c(C)n1-c1ccccc1O | i | -0.06 | 9.6* | i | i | i
COc1cc2c(cc1OC)-c1c(OC)c(OC)cc3c1[C@H](C2)[N+](C)(C)CC3 | i | -2.3 | i | i | i | i
S=C=Nc1ccccn1 | i | 1.5 | i | i | i | i
CC(C)(O)[C@H]1O[C@H]2CC[C@@]3(C)[C@@](O)(CC[C@H]4Cc5c([nH]c6ccccc56)[C@@]43C)C2=CC1=O | i | 0.4 | i | i | i | -4.6*
Cc1cccc(-n2c(O)c(/C=C/C=Nc3ccccc3)c(=O)[nH]c2=O)c1 | i | -4 | i | i | i | i
O=C1NC(=O)N(Cc2ccccc2)C(=O)/C1=C\c1ccco1 | i | 0.84 | i | i | i | i
CCOC(=O)C1(CCc2ccccc2)CCN(C2CCSCC2)CC1 | i | 1.3 | i | i | i | i
CC1CCC(NCCc2ccc3c(c2)OCO3)CC1 (stereo not given) | i | 0.39 | i | i | -7* | i
CN1CCN(c2ccc3nccnc3c2)CC1 | i | -0.23 | i | i | i | i
CN1C2CCC1CC(=NO)C2 | i | -0.23 | i | i | i | -5.3*
C#CC1(OC(=O)c2ccccc2)CC(C)N(C)CC1C (stereo not given) | i | -2 | i | i | -7* | i
O=C1NC(=O)N(CC2CCCO2)C(=O)/C1=C/c1cccs1 (stereo not given) | i | 1.1 | i | i | i | i
COC(=O)C1C2c3ccccc3OC1(C)N=c1s/c(=C/c3cn(C)nc3C)c(=O)n12 (stereo not given) | i | -0.02 | 7.1* | i | i | i
